The values that follow come from ChEMBL document CHEMBL3621046, “Discovery of a potent enoyl-acyl carrier protein reductase (FabI) inhibitor suitable for antistaphylococcal agent” (Bioorg Med Chem Lett, 2015).

Structures are written as SMILES. Converted amounts (≈) assume the structure as drawn.

Data set [1] deals with T1, Enoyl-[acyl-carrier-protein] reductase [NADPH] FabI (Staphylococcus aureus, UniProt Q6GI75).
T1 sequence (Q6GI75 whole entry): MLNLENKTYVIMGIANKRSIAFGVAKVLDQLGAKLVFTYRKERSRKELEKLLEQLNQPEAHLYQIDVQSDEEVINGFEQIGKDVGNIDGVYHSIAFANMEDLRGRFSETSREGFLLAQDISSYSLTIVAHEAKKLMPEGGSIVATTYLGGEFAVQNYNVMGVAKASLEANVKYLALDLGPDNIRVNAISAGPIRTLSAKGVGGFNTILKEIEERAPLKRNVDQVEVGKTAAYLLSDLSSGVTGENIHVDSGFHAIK
Kind of data set: Inhibition of Staphylococcus aureus FabI assessed as reduction in inhibition of reduction of trans-2-octenoyl N-acetylcysteamine substrate by spectrophotometry.

Data set [2] has as its system Staphylococcus aureus. The experiment in a line: Antibacterial activity against Staphylococcus aureus incubated for 18 hrs by agar dilution method. It counts as functional. Background: Agar dilution tests growth on a series of plates holding different concentrations.
Data set [3] concerns Staphylococcus aureus. The experiment in a line: Antibacterial activity against methicillin-resistant Staphylococcus aureus incubated for 18 hrs by agar dilution method. It counts as functional. Summed up: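 Agar dilution. Strains were grown 18 h at 37 °C with shaking in Fleisch extract broth (beef extract 1%, peptone 1%, NaCl 0.3%, Na₂HPO₄ 0.2%, pH 7.4–7.5), then diluted 100-fold. Plates incubated 37 °C, 18 h. MIC is the lowest concentration preventing growth.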

The nature of data set [4]: Terminal half life in ICR mouse at 10 mg/kg, iv after 5 mins to 6 hrs. The settings on record: in vivo, read-out: beta t1/2. It is filed as ADME, organism-based.
Data set [5] can be described thus: Clearance in ICR mouse at 10 mg/kg, iv after 5 mins to 6 hrs. It counts as ADME, organism-based. Conditions: in vivo.
The nature of data set [6]: Cmax in ICR mouse at 10 mg/kg, po after 5 mins to 6 hrs. It counts as ADME, organism-based. Set-up: dose 10 mg/kg, route oral. The settings on record: in vivo.
Data set [7] can be described thus: Terminal half life in ICR mouse at 10 mg/kg, po after 5 mins to 6 hrs. Conditions: in vivo, read-out: beta t1/2. It counts as ADME, organism-based.
Data set [8] is described as follows: AUClast in ICR mouse at 10 mg/kg, po after 5 mins to 6 hrs. It is filed as ADME, organism-based. More on the design: dose 10 mg/kg, time upper 6 hr, time lower 0.083 hr, route oral. Conditions: in vivo.
Data set [9] in a line: Volume of distribution at steady state in ICR mouse at 10 mg/kg, iv after 5 mins to 6 hrs. It is filed as ADME, organism-based. Conditions: in vivo, read-out: Vdss.
A short description of data set [10]: AUC (0 to infinity) in ICR mouse at 10 mg/kg, po after 5 mins to 6 hrs. It counts as ADME, organism-based. Set-up: dose 10 mg/kg, time infinity, route oral. The settings on record: in vivo.
Data set [11] can be described thus: Tmax in ICR mouse at 10 mg/kg, po after 5 mins to 6 hrs. It is filed as ADME, organism-based. The settings on record: in vivo.
Data set [12] can be described thus: AUC (0 to infinity) in ICR mouse at 10 mg/kg, iv after 5 mins to 6 hrs. It counts as ADME, organism-based. Set-up: dose 10 mg/kg, time infinity, route intravenous. The settings on record: in vivo.
A short description of data set [13]: Mean residence time in ICR mouse at 10 mg/kg, iv after 5 mins to 6 hrs. Conditions: in vivo. It is filed as ADME, organism-based.
A short description of data set [14]: AUClast in ICR mouse at 10 mg/kg, iv after 5 mins to 6 hrs. Conditions: in vivo. It is filed as ADME, organism-based. Set-up: time lower 0.083 hr, dose 10 mg/kg, time upper 6 hr, route intravenous.
Data set [15] in a line: Oral bioavailability in ICR mouse at 10 mg/kg after 5 mins to 6 hrs. Conditions: in vivo. It counts as ADME, organism-based.

One may read the IC50 as the concentration that inhibits the measured activity by half. One may read the MIC as the least concentration at which growth counts as inhibited. Low readings indicate inhibition by little substance, high ones a need for much substance. Consider `O=c1cc(COc2ccccc2)n(C2CC2)cc1Oc1cccc(Cl)c1Cl`, for which, in data set [1], the 50% inhibitory concentration (IC50) was found to be 1500 nM. Moreover, the MIC in [2] worked out at 3.12 µg/mL (≈ 7.77 µM); in data set [3], 6.25 µg/mL (≈ 15.5 µM).
On the same counts, the results for `O=c1cc(COc2ccccc2)[nH]cc1Oc1c(Cl)cccc1Cl` are 4980 nM, 3.12 µg/mL (≈ 8.63 µM) and 3.12 µg/mL (≈ 8.63 µM).
Turning to `O=c1cc(COc2ccccc2)occ1Oc1ccc(Cl)cc1Cl`, in data set [1], the 50% inhibitory concentration (IC50) came to 680 nM. Moreover, the minimum inhibitory concentration (MIC) came to 3.12 µg/mL (≈ 8.6 µM) in [2] and 6.25 µg/mL (≈ 17.2 µM) in data set [3].
As to `Cc1cc(Cl)ccc1Oc1coc(COc2ccccc2)cc1=O`, the IC50 in [1] amounted to 450 nM. The minimal inhibitory concentration (MIC) was 1.56 µg/mL (≈ 4.56 µM) in [2] and 6.25 µg/mL (≈ 18.2 µM) in data set [3].
On the same counts, the results for `Cc1ccc(Oc2coc(COc3ccccc3)cc2=O)c(C)c1` are 380 nM, 1.56 µg/mL (≈ 4.85 µM) and 1.56 µg/mL (≈ 4.85 µM).
With `O=c1cc(COc2ccccc2)occ1Oc1cccc(Cl)c1Cl`, the half-inhibitory concentration (IC50) in data set [1] was 1250 nM. Moreover, the minimal inhibitory concentration (MIC) in [2] came to 6.25 µg/mL (≈ 17.2 µM); in data set [3], 12.5 µg/mL (≈ 34.4 µM).
As to `O=c1cc(COc2ccccc2)occ1Oc1c(Cl)cccc1Cl`, in data set [1], the half-maximal inhibitory concentration (IC50) came out at 1420 nM. For the same molecule, the values for the MIC in [2] and in data set [3] were 6.25 µg/mL (≈ 17.2 µM) and 12.5 µg/mL (≈ 34.4 µM), respectively.
On the same counts, the results for `Cc1c(Oc2coc(COc3ccccc3)cc2=O)cccc1[N+](=O)[O-]` are 3520 nM, 12.5 µg/mL (≈ 35.4 µM) and 12.5 µg/mL (≈ 35.4 µM).
On the same counts, the results for `O=c1cc(COc2ccccc2)[nH]cc1Oc1ccc(Cl)cc1Cl` are 1820 nM, 0.781 µg/mL (≈ 2.16 µM) and 1.56 µg/mL (≈ 4.32 µM).
On the same counts, the results for `Cn1cc(Oc2ccc(Cl)cc2Cl)c(=O)cc1COc1ccccc1` are 120 nM, 0.195 µg/mL (≈ 0.518 µM) and 0.195 µg/mL (≈ 0.518 µM).
For the molecule `O=c1cc(COc2ccccc2)n(C2CC2)cc1Oc1ccc(Cl)cc1Cl`, the half-inhibitory concentration (IC50) in data set [1] amounted to 480 nM. The minimal inhibitory concentration (MIC) in data set [2] and in [3] was 1.56 µg/mL (≈ 3.89 µM) in each case.
Take `CCCCn1cc(Oc2ccc(Cl)cc2Cl)c(=O)cc1COc1ccccc1`: the IC50 in data set [1] was 1250 nM. Moreover, the MIC in [2] and in [3] was 6.25 µg/mL (≈ 14.9 µM) each time.
With `O=c1cc(COc2ccccc2)n(Cc2ccccc2)cc1Oc1ccc(Cl)cc1Cl`, the IC50 in [1] came to 1420 nM. The MIC in data set [2] was 6.25 µg/mL (≈ 13.8 µM); in data set [3], 12.5 µg/mL (≈ 27.6 µM).
On the same counts, the results for `Cc1cc(Cl)ccc1Oc1c[nH]c(COc2ccccc2)cc1=O` are 400 nM, 1.56 µg/mL (≈ 4.57 µM) and 1.56 µg/mL (≈ 4.57 µM).
On the same counts, the results for `Cc1cc(Cl)ccc1Oc1cn(C)c(COc2ccccc2)cc1=O` are 110 nM, 0.098 µg/mL (≈ 0.275 µM) and 0.098 µg/mL (≈ 0.275 µM).
On the same counts, the results for `Cc1cc(Cl)ccc1Oc1cn(C2CC2)c(COc2ccccc2)cc1=O` are 470 nM, 0.391 µg/mL (≈ 1.02 µM) and 0.781 µg/mL (≈ 2.05 µM).
`CCCCn1cc(Oc2ccc(Cl)cc2C)c(=O)cc1COc1ccccc1`: the half-inhibitory concentration (IC50) in [1] is 630 nM. The MIC in data set [2] and in data set [3] was 3.12 µg/mL (≈ 7.85 µM) each time.
`Cc1cc(Cl)ccc1Oc1cn(Cc2ccccc2)c(COc2ccccc2)cc1=O`: in data set [1], the IC50 is 650 nM. For the same molecule, the MIC in data set [2] came to 3.12 µg/mL (≈ 7.24 µM); in data set [3] it was 6.25 µg/mL (≈ 14.5 µM).
On the same counts, the results for `Cc1ccc(Oc2c[nH]c(COc3ccccc3)cc2=O)c(C)c1` are 1140 nM, 0.781 µg/mL (≈ 2.43 µM) and 1.56 µg/mL (≈ 4.86 µM).
As a reminder, the clearance is a measure of how efficiently the substance is removed, as volume per time. The Cmax is the maximum level reached in the sampled fluid or tissue. By AUC(0-t) is commonly meant the area under the concentration-time curve up to a stated or last time point. A higher AUC(0-t) goes with more exposure. Broadly, the AUC(0-inf) is the area under the concentration-time curve extrapolated to infinity. One may read the Tmax as the time from dosing to the highest level. The term MRT denotes a mean duration of stay, worked out from the concentration-time curve. The bioavailability is dose-corrected exposure relative to a reference, in per cent. The low end stands for poor availability, the high end for good availability. As to `Cc1ccc(Oc2cn(C)c(COc3ccccc3)cc2=O)c(C)c1`, the IC50 in data set [1] was determined as 80 nM. Moreover, the half-life in data set [4] came to 47.9 min; in data set [7], 33.9 min. In data set [5], the clearance is 28.1 mL/min/kg. This molecule gave a Cmax in data set [6] of 4040 ng/mL. Also, the values for the exposure AUC(0-t) in data set [8] and in data set [14] were 2480 ng·h/mL and 5910 ng·h/mL, respectively. Besides, the MIC in data set [2] and in data set [3] was 0.049 µg/mL (≈ 0.146 µM) throughout. The Vd in data set [9] amounted to 1.03 L/kg. Further, the values for the total exposure AUC(0-inf) in data set [10] and in data set [12] were 2490 ng·h/mL and 5920 ng·h/mL, respectively. Besides, the time of peak concentration (Tmax) in [11] was 5 min. In [13], this molecule had a mean residence time MRT of 36.5 min. The molecule further returned a bioavailability in data set [15] of 41.9%.
Turning to `Cc1ccc(Oc2cn(C3CC3)c(COc3ccccc3)cc2=O)c(C)c1`, the half-maximal inhibitory concentration (IC50) in data set [1] was 3170 nM. Moreover, the minimum inhibitory concentration (MIC) is 0.391 µg/mL (≈ 1.08 µM) in [2] and 1.56 µg/mL (≈ 4.32 µM) in [3].
On the same counts, the results for `CCCCn1cc(Oc2ccc(C)cc2C)c(=O)cc1COc1ccccc1` are 1000 nM, 0.781 µg/mL (≈ 2.07 µM) and 1.56 µg/mL (≈ 4.14 µM).
On to `Cc1ccc(Oc2cn(Cc3ccccc3)c(COc3ccccc3)cc2=O)c(C)c1`, for which, in data set [1], the IC50 worked out at 2690 nM. Further, the MIC in data set [2] stood at 1.56 µg/mL (≈ 3.8 µM); in data set [3], 3.12 µg/mL (≈ 7.59 µM).
On the same counts, the results for `O=c1cc(COc2ccccc2)[nH]cc1Oc1cccc(Cl)c1Cl` are 840 nM, 1.56 µg/mL (≈ 4.32 µM) and 1.56 µg/mL (≈ 4.32 µM).
On the same counts, the results for `Cn1cc(Oc2cccc(Cl)c2Cl)c(=O)cc1COc1ccccc1` are 220 nM, 0.195 µg/mL (≈ 0.518 µM) and 0.195 µg/mL (≈ 0.518 µM).
